Experimental data: ChEMBL document CHEMBL1150633, “In vitro cytotoxic activity of phenanthroindolizidine alkaloids from Cynanchum vincetoxicum and Tylophora tanakae against drug-sensitive and multidrug-resistant cancer cells” (J Nat Prod, 2002)

Experiments:
[1] = Cytotoxicity against multidrug-resistant human KBV1 cells by MTS/PMS assay; format: functional, cell-based; details: KB-V1
Outline: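 Mycoplasma-free KB-V1 carcinoma cells, selected from KB-3-1 for vinblastine resistance and obtained from the NCI Laboratory of Cell Biology. They show a full multidrug-resistance phenotype including P-170 glycoprotein efflux pump expression. Cytotoxicity expressed as IC50.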

[2] = Cytotoxicity against drug-sensitive human KB-3-1 cells by MTS/PMS assay
[3] = Resistance index, ratio for IC50 for multidrug-resistant human KBV1 cells to IC50 for drug-sensitive human KB-3-1 cells

Row | SMILES | IC50 [1] [nM] | IC50 [2] [nM] | Ratio IC50 [3]
1 | COc1ccc(C2=C(c3ccc(OC)c(OC)c3)C[C@H]3CCCN3C2)cc1 | 2440 | 2630 | –
2 | COc1ccc(C2=C(c3ccc(O)cc3)CN3CCC[C@@H]3C2)cc1OC | 425 | 403 | –
3 | COc1cc2c3c(c4ccc(O)cc4c2cc1OC)CN1CCC[C@@H]1C3 | 10 | 7 | –
4 | COc1cc2c(cc1O)c1c(c3cc(OC)c(OC)cc32)C[C@H]2CCCN2C1 | 17 | 15 | –
5 | COc1cc2c3c(c4ccc(OC)c(OC)c4c2cc1OC)C[C@@H]1CCCN1C3 | 54 | 43 | –
6 | COc1ccc2c3c(c4cc(OC)c(OC)cc4c2c1)C[C@H]1CCCN1C3 [(-)-ANTOFINE] | 14 | 16 | –
7 | COC(=O)c1ccccc1-c1c2ccc(=N)cc-2oc2cc(N)ccc12.Cl [RHODAMINE123] | > 500000 | 2200 | >225
8 | COc1cc2c3c(c4cc(OC)c(OC)cc4c2cc1OC)CN1CCC[C@@H]1C3 [TYLOPHORINE] | 173 | 214 | –
9 | CC[C@]1(O)C[C@@H]2CN(CCc3c([nH]c4ccccc34)[C@@](C(=O)OC)(c3cc4c(cc3OC)N(C)[C@H]3[C@@](O)(C(=O)OC)[C@H](OC(C)=O)[C@]5(CC)C=CCN6CC[C@]43[C@@H]65)C2)C1 [VINBLASTINE] | – | – | 210
